Experimental data from ChEMBL document CHEMBL1123779, “Modifications of primaquine as antimalarials. 4. 5-Alkoxy derivatives of primaquine” (J Med Chem, 1987).

Tests used:
Mus musculus [1] = experiment: Suppressive blood schizonticidal antimalarial activity evaluated in the trophozoite-induced Plasmodium berghei infection in mice (Mus musculus) at a dose 320 mg/kg given as no. of toxic deaths; type: functional
How it was run: (§1)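 Rane Laboratory mouse test with blood-induced P. berghei infection, five mice per group. Toxic deaths are deaths occurring before the 6th day postinfection.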

Plasmodium berghei [2] = experiment: Blood schizonticidal activity in trophozoite-induced Plasmodium berghei infected mice (Mus musculus) at 40 mg/kg; numbers cured; type: functional
How it was run: (§2)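 Run at the Rane Laboratory with blood-induced P. berghei infections in mice, five animals per group. A cure is a mouse surviving to 60 days postinfection. Deaths before day 6 are recorded separately as toxic deaths. Activity is scored from the increase in mean survival time over untreated controls, and counts as active when treated MST is more than twice control MST.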

Mus musculus [3] = experiment: Suppressive blood schizonticidal antimalarial activity evaluated in the trophozoite-induced Plasmodium berghei infection in mice (Mus musculus) at a dose 5 mg/kg given as no. of cures; type: functional; how it was run: as §2
Mus musculus [4] = experiment: Suppressive blood schizonticidal antimalarial activity evaluated in the trophozoite-induced Plasmodium berghei infection in mice (Mus musculus) at a dose 2.5 mg/kg given as number of cures; type: functional; how it was run: as §2
Plasmodium cynomolgi [5] = experiment: Cures in Plasmodium cynomolgi infected Rhesus monkeys (Macaca mulatta) on 1 mg/kg/day after 7 days; cured 2 of 2; type: functional
Mus musculus [6] = experiment: Suppressive blood schizonticidal antimalarial activity evaluated in the trophozoite-induced Plasmodium berghei infection in mice (Mus musculus) at a dose 10 mg/kg given as no. of cures; type: functional; how it was run: as §2
Plasmodium cynomolgi [7] = experiment: Cures in Plasmodium cynomolgi infected Rhesus monkeys (Macaca mulatta) on 0.1 mg/kg/day after 7 days; cured 3 of 4; type: functional
How it was run: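 Radical curative test run by the SEATO Medical Research Laboratory, Bangkok, in rhesus monkeys with sporozoite-induced P. cynomolgi infection. Cures are recorded as the number cured out of the number treated.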

Mus musculus [8] = experiment: Suppressive blood schizonticidal antimalarial activity evaluated in the trophozoite-induced Plasmodium berghei infection in mice (Mus musculus) at a dose 160 mg/kg given as no. of toxic deaths; type: functional; how it was run: as §1
Plasmodium berghei [9] = experiment: Suppressive blood schizonticidal antimalarial activity evaluated in the trophozoite-induced Plasmodium berghei infection in mice (Mus musculus) at a dose 640 mg/kg given as number of toxic deaths; type: toxicity, organism-based; parameters: dose 640 mg/kg; conditions: in vivo; how it was run: as §1
Mus musculus [10] = experiment: Suppressive blood schizonticidal antimalarial activity evaluated in the trophozoite-induced Plasmodium berghei infection in mice (Mus musculus) at a dose 20 mg/kg given as no. of cures; type: functional; how it was run: as §2
Mus musculus [11] = experiment: Suppressive blood schizonticidal antimalarial activity evaluated in the trophozoite-induced Plasmodium berghei infection in mice (Mus musculus) at a dose 80 mg/kg given as no. of toxic deaths; type: functional; how it was run: as §1
Mus musculus [12] = experiment: Suppressive blood schizonticidal antimalarial activity evaluated in the trophozoite-induced Plasmodium berghei infection in mice (Mus musculus) at a dose 40 mg/kg; type: functional; parameters: unit not given beside the values
How it was run: (§3)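 Run at the Rane Laboratory in mice infected with blood-induced P. berghei, five animals per group. Activity is the increase in mean survival time over untreated infected controls. A compound counts as active when treated-group MST is more than twice the control MST. Cures are mice surviving at 60 days postinfection.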

Plasmodium cynomolgi [13] = experiment: Cures in Plasmodium cynomolgi infected Rhesus monkeys (Macaca mulatta) on 0.316 mg/kg/day after 7 days; cured 2 of 4; type: functional
Mus musculus [14] = experiment: Suppressive blood schizonticidal antimalarial activity evaluated in the trophozoite-induced Plasmodium berghei infection in mice (Mus musculus) at a dose 10 mg/kg; type: functional; how it was run: as §3
Plasmodium cynomolgi [15] = experiment: Cures in Plasmodium cynomolgi infected Rhesus monkeys (Macaca mulatta) on 10.0 mg/kg/day after 7 days; type: functional, organism-based
Plasmodium berghei [16] = experiment: Blood schizonticidal antimalarial activity in the trophozoite-induced Plasmodium berghei infection in mice (Mus musculus) at 20 mg/kg; type: functional; parameters: unit not given beside the values; how it was run: as §3
Plasmodium cynomolgi [17] = experiment: Radical curative antimalarial activity against Plasmodium cynomolgi in Rhesus monkeys (Macaca mulatta) at 0.1 mg/kg/day over 7 days; cured 5 of 5; type: functional
Mus musculus [18] = experiment: Suppressive blood schizonticidal antimalarial activity evaluated in the trophozoite-induced Plasmodium berghei infection in mice (Mus musculus) at a dose 80 mg/kg given as no. of cures; type: functional; how it was run: as §2
Plasmodium cynomolgi [19] = experiment: Cures in Plasmodium cynomolgi infected Rhesus monkeys (Macaca mulatta) on 0.316 mg/kg/day after 7 days; cured 3 of 3; type: functional
Plasmodium cynomolgi [20] = experiment: Cures in Plasmodium cynomolgi infected Rhesus monkeys (Macaca mulatta) on 1 mg/kg/day after 7 days; cured 1 of 1; type: functional
Plasmodium cynomolgi [21] = experiment: Cures in Plasmodium cynomolgi infected Rhesus monkeys (Macaca mulatta) on 3.16 mg/kg/day after 7 days; cured 0 of 1; type: functional
Plasmodium cynomolgi [22] = experiment: Radical curative antimalarial activity against Plasmodium cynomolgi in Rhesus monkeys (Macaca mulatta) at 1 mg/kg/day over 7 days; cured 1 of 2; type: functional
Plasmodium cynomolgi [23] = experiment: Cures in Plasmodium cynomolgi infected Rhesus monkeys (Macaca mulatta) on 0.1 mg/kg/day after 7 days (x7); cured 0 of 2; type: functional
Plasmodium cynomolgi [24] = experiment: Cures in Plasmodium cynomolgi infected Rhesus monkeys (Macaca mulatta) on 0.316 mg/kg/day after 7 days; cured 0 of 2; type: functional
Plasmodium cynomolgi [25] = experiment: Cures in Plasmodium cynomolgi infected Rhesus monkeys (Macaca mulatta) on 0.1 mg/kg/day after 7 days; cured 1 of 2; type: functional
Mus musculus [26] = experiment: Suppressive blood schizonticidal antimalarial activity evaluated in the trophozoite-induced Plasmodium berghei infection in mice (Mus musculus) at a dose 80 mg/kg; type: functional; parameters: unit not given beside the values; how it was run: as §3
Mus musculus [27] = experiment: Suppressive blood schizonticidal antimalarial activity evaluated in the trophozoite-induced Plasmodium berghei infection in mice (Mus musculus) at a dose 160 mg/kg given as no. of cures; type: functional; how it was run: as §2
Plasmodium cynomolgi [28] = experiment: Cures in Plasmodium cynomolgi infected Rhesus monkeys (Macaca mulatta) on 0.316 mg/kg/day after 7 days; cured 0 of 3; type: functional
Plasmodium cynomolgi [29] = experiment: Cures in Plasmodium cynomolgi infected Rhesus monkeys (Macaca mulatta) on 0.316 mg/kg/day after 7 days; cured 2 of 3; type: functional
Mus musculus [30] = experiment: Suppressive blood schizonticidal antimalarial activity evaluated in the trophozoite-induced Plasmodium berghei infection in mice (Mus musculus) at a dose 5 mg/kg; type: functional; parameters: unit not given beside the values; how it was run: as §3
Plasmodium cynomolgi [31] = experiment: Radical curative antimalarial activity against Plasmodium cynomolgi infected Rhesus monkeys (Macaca mulatta) after 7 days at 0.1 mg/kg/day dose; cured 2 of 4; type: functional
Mus musculus [32] = experiment: Suppressive blood schizonticidal antimalarial activity evaluated in the trophozoite-induced Plasmodium berghei infection in mice (Mus musculus) at a dose 2.5 mg/kg; type: functional; how it was run: as §3
Plasmodium cynomolgi [33] = experiment: Cures in Plasmodium cynomolgi infected Rhesus monkeys (Macaca mulatta) on 0.316 mg/kg/day after 7 days; cures 2 of 2; type: functional
Plasmodium cynomolgi [34] = experiment: Radical curative antimalarial activity against Plasmodium cynomolgi in Rhesus monkeys (Macaca mulatta) at 1 mg/kg/day over 7 days; cured 4 of 4; type: functional

CCCCCOc1c(OC)cc(NC(C)CCCN)c2nccc(C)c12 (stereo unspecified)
Toxic deaths (Mus musculus [1]): 5
Cures (Plasmodium berghei [2]): 1
Cures (Mus musculus [3]): 5
Cures (Mus musculus [4]): 2
Cures/no. of animals (Plasmodium cynomolgi [5]): 2
Cures (Mus musculus [6]): 5
Cures/no. of animals (Plasmodium cynomolgi [7]): 3
Toxic deaths (Mus musculus [8]): 4
Toxic deaths (Plasmodium berghei [9]): 5
Cures (Mus musculus [10]): 4
Toxic deaths (Mus musculus [11]): 2

CCCCOc1c(OC)cc(NC(C)CCCN)c2ncccc12 (stereo unspecified)
Delta MST (Mus musculus [12]): 6.7
Cures/no. of animals (Plasmodium cynomolgi [5]): 2
Toxic deaths (Mus musculus [8]): 3
Cures/no. of animals (Plasmodium cynomolgi [13]): 2
Toxic deaths (Plasmodium berghei [9]): 5
Delta MST (Mus musculus [14]): 4.1
Cures/no. of animals (Plasmodium cynomolgi [15]): Toxic
Delta MST (Plasmodium berghei [16]): 6.5
Toxic deaths (Mus musculus [11]): 2

CCCCCCOc1c(OC)cc(NC(C)CCCN)c2nccc(C)c12 (stereo unspecified) [WR-242511]
Cures/no. of animals (Plasmodium cynomolgi [17]): 5
Toxic deaths (Mus musculus [1]): 5
Cures (Plasmodium berghei [2]): 5
Cures (Mus musculus [3]): 1
Cures (Mus musculus [18]): 4
Cures (Mus musculus [4]): 1
Cures (Mus musculus [6]): 1
Cures/no. of animals (Plasmodium cynomolgi [19]): 3
Toxic deaths (Mus musculus [8]): 3
Toxic deaths (Plasmodium berghei [9]): 5
Cures/no. of animals (Plasmodium cynomolgi [20]): 1
Cures/no. of animals (Plasmodium cynomolgi [21]): 0
Cures (Mus musculus [10]): 5

COc1cc(NC(C)CCCN)c2ncc(C)cc2c1 (stereo unspecified)
Toxic deaths (Mus musculus [1]): 5
Delta MST (Mus musculus [12]): 7.5
Cures/no. of animals (Plasmodium cynomolgi [22]): 2
Cures/no. of animals (Plasmodium cynomolgi [23]): 0
Cures/no. of animals (Plasmodium cynomolgi [24]): 0
Toxic deaths (Mus musculus [8]): 2
Toxic deaths (Plasmodium berghei [9]): 5
Delta MST (Plasmodium berghei [16]): 5.7
Toxic deaths (Mus musculus [11]): 1

COc1cc(NC(C)CCCN)c2nccc(C)c2c1OCCCCCCCCOc1ccccc1 (stereo unspecified)
Cures/no. of animals (Plasmodium cynomolgi [25]): 1
Toxic deaths (Mus musculus [1]): 2
Delta MST (Mus musculus [12]): 9.4
Delta MST (Mus musculus [26]): 4.4
Cures/no. of animals (Plasmodium cynomolgi [5]): 2
Cures (Mus musculus [27]): 3
Toxic deaths (Plasmodium berghei [9]): 1
Delta MST (Mus musculus [14]): 0.6
Cures/no. of animals (Plasmodium cynomolgi [28]): 0
Delta MST (Plasmodium berghei [16]): 3

CCCCCCOc1c(OC)cc(NC(C)CCCN)c2nc(C)cc(C)c12 (stereo unspecified)
Toxic deaths (Mus musculus [1]): 5
Cures (Plasmodium berghei [2]): 5
Cures/no. of animals (Plasmodium cynomolgi [29]): 2
Delta MST (Mus musculus [30]): 7.3
Cures (Mus musculus [6]): 1
Toxic deaths (Mus musculus [8]): 5
Toxic deaths (Plasmodium berghei [9]): 5
Cures/no. of animals (Plasmodium cynomolgi [20]): 1
Cures/no. of animals (Plasmodium cynomolgi [31]): 2
Cures (Mus musculus [10]): 2
Toxic deaths (Mus musculus [11]): 5

CCCCCCCOc1c(OC)cc(NC(C)CCCN)c2nccc(C)c12 (stereo unspecified)
Delta MST (Mus musculus [32]): 7.9
Toxic deaths (Mus musculus [1]): 5
Cures (Plasmodium berghei [2]): 4
Cures (Mus musculus [3]): 3
Cures/no. of animals (Plasmodium cynomolgi [23]): 0
Cures (Mus musculus [18]): 2
Cures (Mus musculus [6]): 3
Toxic deaths (Mus musculus [8]): 1
Cures/no. of animals (Plasmodium cynomolgi [33]): 2
Cures/no. of animals (Plasmodium cynomolgi [34]): 4
Toxic deaths (Plasmodium berghei [9]): 5
Cures/no. of animals (Plasmodium cynomolgi [15]): Toxic
Cures (Mus musculus [10]): 5
